“Also recorded” adds a separate entry of the source. Where two headings read alike, the source gives them in different places.
What was measured:
L. donovani = settings: read-out: mean IC50; L. donovani DD8; cited from earlier work
[1] = test system: L. donovani MHOM/IN/80/DD8 intracellular amastigotes; assay: L. donovani MHOM/IN/80/DD8 intracellular amastigote assay; type: cell-based, Leishmania donovani; settings: for IC50: Leishmania donovani, THP-1, 96 h, read-out: IC50 (µM) [mean ± SD]
In short: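 THP-1 cells: 12,500/well, 25 ng/mL PMA, 24 h at 37 °C. PMA washed off; cells rested 48 h. Infected with metacyclic promastigotes from 7-day culture (host:parasite 1:2.5) for 24 h, then free parasites washed off. Test compound 80–0.004 μM (0.4% DMSO), 96 h. PFA fixation, SYBR green/CellMask stain. Infected cells normalized to 1 μM amphotericin B and 0.4% DMSO. Sigmoidal IC50, two independent experiments.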

HEK-293 cells = assay: HEK-293 resazurin viability assay; type: cell-based, human; settings: vs L. donovani DD8 intracellular amastigotes, 96 h incubation
THP-1 cells = assay: Macrophage; type: cell-based, human; settings: vs L. donovani DD8 intracellular amastigotes
[2] = test system: L. donovani DD8 promastigotes; assay: Determination of the cidal action of compounds; type: cell-based, Leishmania donovani; settings: after 24 h incubation
In short: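 DD8 promastigotes from two cultures in separate M199 media (N = 2) seeded at 5 × 10^5 parasites/mL. Test compound added; cell numbers counted at each time point. Absence of cells at a concentration was scored as cidal.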

[3] = test system: L. donovani DD8 promastigotes; assay: Selection of resistant parasites under increasing drug pressure; type: cell-based, Leishmania donovani
In short: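 DD8 promastigotes were cultured under gradually increasing concentrations of each drug, starting at a sublethal level, to select resistant strains. Resistance was confirmed with the promastigote viability assay.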

[4] = test system: L. tropica, L. aethiopica, L. mexicana, L. panamensis and L. donovani; settings: read-out: EC50 values obtained for miltefosine; varied between species; cited from earlier work
[5] = test system: L. infantum chagasi (MHOM/BR/1972/BH46); assay: In vivo L. infantum chagasi chronic hamster model, parasite load by qPCR; set-up: species or system golden hamsters (Mesocricetus auratus); settings: for average number of amastigotes in the liver / average number of amastigotes in the spleen: group average
[6] = test system: cytokines IL-10, IL-4, TGFβ, IFN-γ, IL-17 and TNFα; assay: Relative expression of cytokines by qPCR in hamster spleen and liver; type: in vivo, golden hamsters (Mesocricetus auratus); settings: for TGF-β expression: compared to untreated (UTG)
In short: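 Hamsters in chronic infection (~60 days) treated 10 consecutive days: vehicle (0.5% carboxymethyl cellulose, oral), GLU 50 mg/kg/day ip, or test compound. Spleen/liver RNA reverse-transcribed; TaqMan qPCR normalized to hamster microglobulin at equal cDNA input; water as negative control. Cycling: 50 °C 2 min, 95 °C 10 min, 40 × (95 °C 15 s, 60 °C 1 min).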

[7] = test system: L. donovani MHOM/SD/62/1S-CL2D, LdBOB intracellular amastigotes; assay: L. donovani MHOM/SD/62/1S-CL2D, LdBOB intracellular amastigote assay; type: cell-based, Leishmania donovani; settings: for IC50: Leishmania donovani, 72 h, read-out: IC50 (µM) [mean ± SD]; for fold difference in activity between L. donovani DD8 and LdBOB: intracellular amastigote 72 h assay; for Selectivity THP-1 cells: vs L. donovani LdBOB intracellular amastigotes, 72 h incubation
[8] = test system: L. donovani DD8 promastigotes; assay: Time to kill assay; type: cell-based; settings: Leishmania donovani, read-out: IC50, time to kill, promastigotes
In short: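 Time-kill: DD8 promastigotes exposed to test compound for 24, 48, 72 or 96 h in the promastigote viability assay. 14-point concentration series from 40 µM top; IC50 calculated at each exposure time.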

[9] = test system: amphotericin B resistant L. donovani DD8 promastigotes; assay: Activity on amphotericin B resistant parasites, promastigote assay; type: cell-based, Leishmania donovani
In short: (§1)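 Resistant DD8 promastigote lines were raised by culture under gradually increasing drug concentrations, starting sublethal. Resistant clones were then tested alongside the wild-type strain in the resazurin promastigote viability assay.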

[10] = test system: amphotericin B resistant L. donovani DD8 intracellular amastigotes; assay: Activity on amphotericin B resistant parasites, intracellular amastigote assay; type: cell-based, Leishmania donovani
In short: (§2)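 Drug-selected resistant DD8 promastigotes were used to infect PMA-differentiated THP-1 cells. Test compound activity was assessed in the intracellular amastigote assay and compared with the wild-type strain.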

[11] = test system: miltefosine resistant L. donovani DD8 promastigotes; assay: Activity on miltefosine resistant parasites, promastigote assay; type: cell-based, Leishmania donovani
In short: as §1

[12] = test system: miltefosine resistant L. donovani DD8 intracellular amastigotes; assay: Activity on miltefosine resistant parasites, intracellular amastigote assay; type: cell-based, Leishmania donovani
In short: as §2

[13] = Distribution coefficient estimation using chromatography; type: physicochemical; settings: pH 7.4
In short: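 LogD estimated at pH 7.4 by gradient HPLC, correlating retention against standards of known partition coefficient.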

[14] = test system: L. infantum chagasi (MHOM/BR/1972/BH46); assay: Histopathological analysis of hamster liver and spleen; type: in vivo, golden hamsters (Mesocricetus auratus); settings: infected hamsters, 10 mg/kg/day oral
[15] = test system: L. donovani DD8 intracellular amastigotes; assay: Time to kill assay; type: cell-based; settings: Leishmania donovani, 24 h, read-out: IC50, time to kill, intracellular amastigotes
In short: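 Intracellular L. donovani amastigotes were exposed to test compound for 24, 48 or 72 h, with amphotericin B and miltefosine as reference drugs. A 14-point concentration–response series started at 40 µM, and an IC50 was derived for each exposure time. Other conditions followed the paper's intracellular amastigote assay.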

[16] = test system: Leishmania donovani promastigotes; settings: cited from earlier work
[17] = BZ1, BZ1-I 10 mg/kg/day oral, GLU 50 mg/kg/day i.p.
[18] = BZ1, BZ1-I 10 mg/kg/day oral, GLU 50 mg/kg/day i.p., 10 days
[19] = L. donovani DD8 intracellular amastigote assay (96 h)

Row | Compound | IC50 [1] [µM] | Selectivity HEK-293 cells (HEK-293 cells) | Selectivity THP-1 cells (THP-1 cells; 96 h incubation) | concentration at which no viable promastigotes were observed [2] [µM] | concentration withstood by resistant clones ([3]; after 428 days) [µM] | parasite burden reduction in spleen [5, 17] [%] | average number of amastigotes in the liver [5, 18] [g⁻¹] | average number of amastigotes in the spleen [5, 18] [g⁻¹] | IC50 [7] [µM] | fold difference in activity between L. donovani DD8 and LdBOB [7] [fold] | Selectivity THP-1 cells [7] | Selectivity THP-1 cells (THP-1 cells; 72 h incubation) | IC50 ([8]; 24 h) [nM] | IC50 ([8]; 48 h) [nM] | activity against amphotericin B resistant strain compared to wild-type [9] | activity against amphotericin B resistant strain compared to wild-type [10] | activity against miltefosine resistant strain compared to wild-type [11] | activity against miltefosine resistant strain compared to wild-type [12] | histopathological findings, liver [14] | histopathological findings, spleen [14] | other results
1 | NC[C@@H]1O[C@H](O[C@H]2[C@@H](O)[C@H](O[C@@H]3[C@@H](O)[C@H](N)C[C@H](N)[C@H]3O[C@H]3O[C@H](CO)[C@@H](O)[C@H](O)[C@H]3N)O[C@@H]2CO)[C@H](N)[C@@H](O)[C@@H]1O [Paromomycin] | – | – | – | – | – | – | – | – | – | – | – | – | – | – | – | – | – | – | – | – | IC50 (L. donovani): 158000 to 166000 nM
2 | CCCCCCCCCCCCCCCCOP(=O)([O-])OCC[N+](C)(C)C [Miltefosine, miltefosine, reference compound] | 2.54 ± 0.57 | 15.66 | >7.87 | 6.66 | 40 | – | – | – | – | – | – | – | – | – | – | – | – | – | – | – | Selectivity THP-1 cells (THP-1 cells; 96 h incubation, listed as miltefosine): 7.87; EC50 [4]: 2630 to 10600 nM
3 | Meglumine Antimoniate [reference compound] | – | – | – | – | – | 99.21 | 2530 | 12200 | – | – | – | – | – | – | – | – | – | – | – | – | parasite burden reduction in liver [5, 17]: 98.79%; INF-γ expression ([6]; spleen samples): significant difference; also recorded: increased INF-γ (Th1) expression
4 | CCOc1ccc(Nc2c3c(nc4ccccc24)CCC3)cc1 [BZ1, N-(4-Ethoxyphenyl)-2,3-dihydro-1H-cyclopenta[b]quinolin-9-amine] | 0.59 ± 0.13 | > 33 | >33.89 | 6.66 | 11 | 98.56 | 3020 | 25400 | 4.4 ± 0.12 | 5 | >11.76 | >25.64 | 4310 ± 220 | 2370 ± 740 | no significant difference | no significant difference | no significant difference | no significant difference | inflammatory nodules in the hepatic parenchyma, lymph histiocytic inflammatory infiltrate in the portal space forming nodules | increase of macrophages in the red pulp forming nodular aggregates and granulomas | fold greater activity than miltefosine [1, 19]: 5 fold; fold lower in vitro activity than amphotericin B [1, 19]: ~ 3 fold; chromatographic logD [13]: 5; in vivo toxicity in the hamster VL model ([5]; 10 mg/kg/day oral, 10 days): does not exhibit in vivo toxicity; TNF-α expression ([6]; compared to GLU and untreated, liver and spleen samples): significant downregulation; TGF-β expression [6]: significantly downregulated; also recorded: decreased expression of TGF-β; IL-4 expression ([6]; compared to untreated, spleen and liver samples): significantly downregulated; IL-17 expression ([6]; liver samples, compared to GLU): significant downregulation
5 | c1ccc(Oc2ccc(Nc3c4c(nc5ccccc35)CCC4)cc2)cc1 [BZ1-I, N-(4-phenoxyphenyl)-1H,2H,3H-cyclopenta[b]quinolin-9-amine] | 0.4 ± 0.38 | >24.11 | >49.12 | 1.66 | – | 99.95 | 120 | 162 | 4.26 ± 0.24 | 10 | >11.49 | >44.44 | 3080 ± 1110 | 690 ± 350 | no significant difference | no significant difference | no significant difference | no significant difference | mild inflammatory infiltrate in the portal space and nodules in the parenchyma with the presence of giant cells | evident increase in macrophages in the red pulp with the formation of nodules | IC50 [15]: 4840 ± 830 nM; concentration withstood by resistant clones ([3]; after 210 days): 5.5 µM; fold greater activity compared to the GLU treatment group ([5]; 10 mg/kg/day oral vs GLU 50 mg/kg/day i.p.): ~ 21 fold; TGF-β expression [6]: decreased expression of TGF-β
6 | C[C@@H]1[C@H](O)[C@@H](C)/C=C/C=C/C=C/C=C/C=C/C=C/C=C/[C@H](O[C@@H]2O[C@H](C)[C@@H](O)[C@H](N)[C@@H]2O)C[C@@H]2O[C@](O)(C[C@@H](O)C[C@@H](O)[C@H](O)CC[C@@H](O)C[C@@H](O)CC(=O)O[C@H]1C)C[C@H](O)[C@H]2C(=O)O [Amphotericin B, reference compound] | 0.2 ± 0.02 | – | 10.24 | 0.33 | 0.42 | – | – | – | – | – | – | – | – | – | – | – | – | – | – | – | resistance generated [16]: 20 fold

From article PMC12238405 (Communications Biology, 2025)
